Reference: ChEMBL document CHEMBL4715806, “Asymmetric Hydroboration Approach to the Scalable Synthesis of ((1R,3S)-1-Amino-3-((R)-6-hexyl-5,6,7,8-tetrahydronaphthalen-2-yl)cyclopentyl)methanol (BMS-986104) as a Potent S1P Receptor Modulator” (J Med Chem, 2016)
Each block holds one compound with its values, some of them ahead of it. Activity calls are given as the source filed them. The calls are words filed in the database; no cut-off is given here.

Legend:
Cytochrome P450 2C9 = Cytochrome P450 2C9 (Homo sapiens, UniProt P11712); experiment: Inhibition of CYP2C9 (unknown origin); format: ADME
Mus musculus [1] = experiment: Induction of lymphopenia in Balb/c mouse assessed as reduction of circulating lymphocytes at 0.5 mg/kg, po measured after 24 hrs relative to control; format: functional
How it was run: (§1)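 Single oral dose to Balb/c mice in PEG300 vehicle, as solution or suspension; vehicle-only group as control. Retro-orbital bleeds at 4 h and 24 h. Lymphocyte counts read on a hematology analyzer. Expressed as % reduction of circulating lymphocytes versus the vehicle group at each time. Group means, n = 3–4 per group.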

Cytochrome P450 3A4 = Cytochrome P450 3A4 (Homo sapiens, UniProt P08684); experiment: Inhibition of CYP3A4 (unknown origin); format: ADME
[2] = Half life in monkey liver microsomes; format: ADME, Macaca mulatta, Microsome; conditions: rhesus monkey
Mus musculus [3] = experiment: Induction of lymphopenia in Balb/c mouse assessed as reduction of circulating lymphocytes at 30 mg/kg, po measured after 24 hrs relative to control; format: functional; how it was run: as §1
[4] = Unbound fraction in dog plasma; format: ADME, cell-free, Canis lupus familiaris
[5] = Half life in rat liver microsomes; format: ADME, Microsome
Cytochrome P450 2C8 = molecular target: T1, Cytochrome P450 2C8 (Homo sapiens, UniProt P10632); experiment: Inhibition of CYP2C8 (unknown origin); format: ADME
T1 sequence (P10632 whole entry): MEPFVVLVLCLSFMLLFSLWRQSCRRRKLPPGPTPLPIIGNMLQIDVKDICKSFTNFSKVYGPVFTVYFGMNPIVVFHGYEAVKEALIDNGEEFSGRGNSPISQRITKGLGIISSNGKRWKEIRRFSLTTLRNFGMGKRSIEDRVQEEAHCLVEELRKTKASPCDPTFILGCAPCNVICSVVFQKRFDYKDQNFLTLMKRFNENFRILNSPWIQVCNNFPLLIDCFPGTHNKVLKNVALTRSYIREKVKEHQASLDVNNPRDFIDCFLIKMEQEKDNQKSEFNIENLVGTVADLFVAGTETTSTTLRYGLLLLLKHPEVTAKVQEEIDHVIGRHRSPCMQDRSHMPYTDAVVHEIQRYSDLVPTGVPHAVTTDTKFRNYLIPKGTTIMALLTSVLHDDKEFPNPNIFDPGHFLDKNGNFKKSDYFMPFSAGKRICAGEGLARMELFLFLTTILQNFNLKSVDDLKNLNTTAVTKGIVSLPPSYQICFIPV

Cytochrome P450 2D6 = Cytochrome P450 2D6 (Homo sapiens, UniProt P10635); experiment: Inhibition of CYP2D6 (unknown origin); format: ADME
Mus musculus [6] = experiment: Suppression of experimental autoimmune-encephalomyelositis in MOG peptide induced C57BL/6 mouse EAE chronic model assessed as improvement in clinical scores at 4 mg/kg, po dosed every other day relative to control; format: functional
How it was run: (§2)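 C57BL/6 female mice, 6–8 weeks, n=10 per group, immunized subcutaneously with MOG35-55 emulsified 1:1 in incomplete Freund's adjuvant plus M. tuberculosis H37RA. Oral dosing from day 1, every other day or daily as stated. Clinical scores graded up to 5 (death) and averaged per group. At termination, lumbar spinal cord taken for formalin fixation and paraffin sections stained with H&E and Luxol Fast Blue. Groups compared by one-way ANOVA with Tukey post test.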

hERG (KCNH2) = hERG (KCNH2) (Homo sapiens, UniProt Q12809); experiment: Inhibition of human ERG expressed in HEK293 cells assessed as inhibition of peak tail current at 0.3 uM by patch clamp analysis; format: cell-based; conditions: HEK293 cells expressing human ERG
How it was run: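 Whole-cell patch clamp on HEK293 cells stably expressing the cloned hERG α subunit, in aqueous buffer pH 7.4 at room temperature. Test pulses at 0.05 Hz stepped from holding to +20 mV for 2 s. Tail currents evoked by a subsequent voltage step. Inhibition measured on peak tail current.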

Mus musculus [7] = experiment: Induction of lymphopenia in Balb/c mouse assessed as reduction of circulating lymphocytes at 10 mg/kg, po measured after 4 hrs relative to control; format: functional; how it was run: as §1
[8] = Drug metabolism in orally dosed Balb/c mouse assessed as phosphate metabolite to parent AUC (0-24 hrs) ratio at after 24 hrs; format: ADME, organism-based; conditions: in vivo, po
Cytochrome P450 2C19 = Cytochrome P450 2C19 (Homo sapiens, UniProt P33261); experiment: Inhibition of CYP2C19 (unknown origin); format: ADME
[9] = Unbound fraction in human plasma; format: ADME, cell-free
Mus musculus [10] = experiment: Suppression of experimental autoimmune-encephalomyelositis in MOG peptide induced C57BL/6 mouse EAE chronic model assessed as improvement in clinical scores at 0.5 to 4 mg/kg, po dosed every other day; format: functional, organism-based; conditions: dose 0.5-4 mg/kg; how it was run: as §2
Mus musculus [11] = experiment: Suppression of experimental autoimmune-encephalomyelositis in MOG peptide induced C57BL/6 mouse EAE chronic model assessed as improvement in clinical scores at 0.5 mg/kg, po dosed every other day relative to control; format: functional; how it was run: as §2
Mus musculus [12] = experiment: Induction of lymphopenia in Balb/c mouse assessed as reduction of circulating lymphocytes at 0.5 mg/kg, po measured after 4 hrs relative to control; format: functional; how it was run: as §1
[13] = Half life in mouse; format: ADME, organism-based; conditions: in vivo
Mus musculus [14] = experiment: Induction of lymphopenia in orally dosed Balb/c mouse assessed as reduction of circulating lymphocytes measured after 24 hrs relative to control; format: functional, organism-based; how it was run: as §1
[15] = Unbound fraction in rat plasma; format: ADME, cell-free
[16] = Half life in human liver microsomes; format: ADME, Microsome
Mus musculus [17] = experiment: Induction of lymphopenia in Balb/c mouse assessed as reduction of circulating lymphocytes at 30 mg/kg, po measured after 4 hrs relative to control; format: functional; how it was run: as §1
[18] = Unbound fraction in mouse plasma; format: ADME, cell-free
Mus musculus [19] = experiment: Induction of lymphopenia in Balb/c mouse assessed as reduction of circulating lymphocytes at 10 mg/kg, po measured after 24 hrs relative to control; format: functional; how it was run: as §1
Mus musculus [20] = experiment: Suppression of experimental autoimmune-encephalomyelositis in MOG peptide induced C57BL/6 mouse EAE chronic model assessed as reduction in central nervous system damage at 0.5 to 4 mg/kg, po dosed every other day by hematoxylin and eosin staining based histological analysis relative to control; format: functional, organism-based; conditions: dose 0.5-4 mg/kg; how it was run: as §2
[21] = Half life in mouse liver microsomes; format: ADME, Microsome
[22] = Inhibition of sodium channel (unknown origin) assessed as reduction in Na+ flux; parameters: species or system Homo sapiens
Mus musculus [23] = experiment: Induction of lymphopenia in Balb/c mouse assessed as reduction of circulating lymphocytes at 1 mg/kg, po measured after 4 hrs relative to control; format: functional; how it was run: as §1
[24] = Unbound fraction in cynomolgus monkey plasma; format: ADME, cell-free, Macaca fascicularis
[25] = molecular target: T2, Sphingosine 1-phosphate receptor 3 (Homo sapiens, UniProt Q99500); experiment: Agonist activity at human S1P3 expressed in EDG3-Ga15-bla HEK293T cells incubated for 45 mins by scintillation counting based [35S]GTP-gamma-S binding assay relative to control; format: cell membranes, Cell membrane
How it was run: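 Membranes from EDG3-Ga15-bla HEK293T cells, 3 μg protein/well, mixed with compound in 3-fold dilution series. Room temperature, 45 min. Filter capture, water washes, scintillation counting. EC50 taken at 50% of each compound's own Ymax.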

[26] = molecular target: Sphingosine 1-phosphate receptor 1 (Homo sapiens, UniProt P21453); experiment: Agonist activity at human S1P1 in HLE cell membranes incubated for 45 mins by scintillation counting based [35S]GTP-gamma-S binding assay; parameters: species or system Cell membrane
[27] = molecular target: T2, Sphingosine 1-phosphate receptor 3; experiment: Antagonist activity at human S1P3 expressed in EDG3-Ga15-bla HEK293T cells incubated for 45 mins by scintillation counting based [35S]GTP-gamma-S binding assay relative to control; format: cell membranes, Cell membrane
Cerebellum [28] = experiment: Induction of remyelination in lysophosphatidylcholine-induced demyelination in CD1 mouse organotypic cerebellar slice assessed as promotion of Purkinje cell axonal remyelination at 0.01 to 10 nM incubated for 7 days by immunohistochemistry based three-dimensional brain cell culture assay; format: functional, tissue-based; conditions: dose 0.01-10 nM, time 7.0 day
How it was run: (§3)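 Cerebellum from P1-2 CD1 mouse pups cut into 350 μm parasagittal slices. Cultured on inserts at 36–37 °C, 5% CO2, in MEM/horse serum/EBSS/glucose medium for 13 days. Demyelination with 0.5 mg/ml LPC overnight, then 24 h in medium, then 7 days of treatment. Slices immunostained for MBP and CBD and imaged by confocal at ×40. Myelination index = CBD+MBP double-stained area divided by CBD single-stained area. ANOVA with Dunnett test.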

Cerebellum [29] = experiment: Induction of remyelination in lysophosphatidylcholine-induced demyelination in CD1 mouse organotypic cerebellar slice at 0.01 to 10 nM incubated for 7 days by immunohistochemistry based three-dimensional brain cell culture assay; format: functional, tissue-based; conditions: dose 0.01-10 nM, time 7.0 day; how it was run: as §3
Cerebellum [30] = experiment: Induction of remyelination in lysophosphatidylcholine-induced demyelination in CD1 mouse organotypic cerebellar slice assessed as myelination index level at 0.01 to 10 nM incubated for 7 days by immunohistochemistry based three-dimensional brain cell culture assay (reference value: 50%); format: functional; conditions: dose 0.01-10 nM, time 7 day; how it was run: as §3

T2 sequence (Q99500 whole entry): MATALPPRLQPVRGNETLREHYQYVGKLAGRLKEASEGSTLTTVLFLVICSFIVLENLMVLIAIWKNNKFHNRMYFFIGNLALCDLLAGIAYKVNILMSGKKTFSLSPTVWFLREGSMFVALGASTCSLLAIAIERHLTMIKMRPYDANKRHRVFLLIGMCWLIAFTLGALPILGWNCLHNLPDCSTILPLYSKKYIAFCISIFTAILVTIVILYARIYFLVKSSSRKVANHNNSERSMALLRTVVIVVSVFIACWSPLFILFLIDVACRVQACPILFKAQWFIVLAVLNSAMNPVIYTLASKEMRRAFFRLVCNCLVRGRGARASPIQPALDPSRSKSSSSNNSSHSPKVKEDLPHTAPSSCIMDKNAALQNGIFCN
Sphingosine 1-phosphate receptor 1, sequence (P21453 whole entry): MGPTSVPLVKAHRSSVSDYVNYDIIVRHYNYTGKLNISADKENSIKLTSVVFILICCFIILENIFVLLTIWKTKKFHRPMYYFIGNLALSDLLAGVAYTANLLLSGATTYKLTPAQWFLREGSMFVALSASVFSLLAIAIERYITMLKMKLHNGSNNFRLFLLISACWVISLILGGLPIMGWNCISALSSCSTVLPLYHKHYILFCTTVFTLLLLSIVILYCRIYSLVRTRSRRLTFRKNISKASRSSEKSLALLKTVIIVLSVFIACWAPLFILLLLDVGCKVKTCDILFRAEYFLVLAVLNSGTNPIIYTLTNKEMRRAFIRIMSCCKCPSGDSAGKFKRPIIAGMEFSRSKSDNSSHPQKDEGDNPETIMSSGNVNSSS
Cytochrome P450 2C19, sequence (P33261 whole entry): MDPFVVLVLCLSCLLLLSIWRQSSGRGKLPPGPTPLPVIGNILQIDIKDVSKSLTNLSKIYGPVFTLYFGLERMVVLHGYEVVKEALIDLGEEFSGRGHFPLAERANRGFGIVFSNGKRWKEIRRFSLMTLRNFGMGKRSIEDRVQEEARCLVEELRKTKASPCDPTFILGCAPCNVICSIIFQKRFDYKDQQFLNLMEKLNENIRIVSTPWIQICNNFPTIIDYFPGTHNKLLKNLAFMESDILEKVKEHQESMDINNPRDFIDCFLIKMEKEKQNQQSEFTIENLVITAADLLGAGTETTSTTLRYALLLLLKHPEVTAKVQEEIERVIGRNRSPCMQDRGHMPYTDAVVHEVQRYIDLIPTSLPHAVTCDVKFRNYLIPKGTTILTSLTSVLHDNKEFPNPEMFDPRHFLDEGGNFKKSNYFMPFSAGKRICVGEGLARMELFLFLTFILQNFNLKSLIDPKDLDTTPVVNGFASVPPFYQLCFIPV
Cytochrome P450 2C9, sequence (P11712 whole entry): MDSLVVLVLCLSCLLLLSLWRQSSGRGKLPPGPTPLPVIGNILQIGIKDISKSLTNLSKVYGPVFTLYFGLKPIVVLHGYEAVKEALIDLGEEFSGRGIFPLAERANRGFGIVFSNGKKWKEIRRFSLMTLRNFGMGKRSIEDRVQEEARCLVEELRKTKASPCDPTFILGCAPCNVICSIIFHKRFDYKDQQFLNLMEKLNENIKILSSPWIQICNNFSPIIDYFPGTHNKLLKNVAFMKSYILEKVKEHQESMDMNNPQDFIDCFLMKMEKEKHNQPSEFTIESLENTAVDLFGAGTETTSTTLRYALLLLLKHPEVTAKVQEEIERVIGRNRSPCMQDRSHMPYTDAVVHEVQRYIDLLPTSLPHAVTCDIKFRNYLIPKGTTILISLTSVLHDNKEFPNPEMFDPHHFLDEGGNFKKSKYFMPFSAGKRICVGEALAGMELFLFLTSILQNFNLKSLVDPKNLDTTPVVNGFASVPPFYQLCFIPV
hERG (KCNH2), sequence (Q12809 whole entry): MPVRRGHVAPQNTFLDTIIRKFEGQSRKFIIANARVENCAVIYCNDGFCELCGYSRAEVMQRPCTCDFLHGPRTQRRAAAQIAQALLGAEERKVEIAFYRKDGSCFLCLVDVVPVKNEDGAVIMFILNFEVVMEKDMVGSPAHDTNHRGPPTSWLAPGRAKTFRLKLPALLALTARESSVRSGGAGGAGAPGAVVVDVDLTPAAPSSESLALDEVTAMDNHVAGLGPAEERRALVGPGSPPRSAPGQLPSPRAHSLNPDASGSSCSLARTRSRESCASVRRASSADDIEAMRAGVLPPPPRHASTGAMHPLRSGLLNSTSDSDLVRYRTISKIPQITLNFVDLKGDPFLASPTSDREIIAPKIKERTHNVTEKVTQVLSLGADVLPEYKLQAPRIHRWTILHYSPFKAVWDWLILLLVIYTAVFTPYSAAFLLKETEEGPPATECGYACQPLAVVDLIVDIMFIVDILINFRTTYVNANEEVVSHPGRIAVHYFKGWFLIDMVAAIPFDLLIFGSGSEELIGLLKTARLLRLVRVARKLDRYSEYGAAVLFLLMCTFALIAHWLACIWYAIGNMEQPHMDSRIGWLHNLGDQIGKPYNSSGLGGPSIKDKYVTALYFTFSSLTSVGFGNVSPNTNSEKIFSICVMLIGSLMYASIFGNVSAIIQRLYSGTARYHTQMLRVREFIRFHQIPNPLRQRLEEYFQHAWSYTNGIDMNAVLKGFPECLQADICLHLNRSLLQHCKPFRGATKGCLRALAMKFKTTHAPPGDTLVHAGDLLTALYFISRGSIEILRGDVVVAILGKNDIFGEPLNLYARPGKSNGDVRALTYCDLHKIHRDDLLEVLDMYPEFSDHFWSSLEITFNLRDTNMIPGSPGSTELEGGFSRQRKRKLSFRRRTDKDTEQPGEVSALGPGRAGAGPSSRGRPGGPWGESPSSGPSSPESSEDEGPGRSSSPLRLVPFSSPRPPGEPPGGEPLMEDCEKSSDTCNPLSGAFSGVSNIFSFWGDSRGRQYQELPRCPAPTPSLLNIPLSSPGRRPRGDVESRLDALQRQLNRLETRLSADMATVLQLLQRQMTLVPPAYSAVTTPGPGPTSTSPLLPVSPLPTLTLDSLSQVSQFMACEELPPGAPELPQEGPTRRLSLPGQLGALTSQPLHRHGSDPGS
Cytochrome P450 2D6, sequence (P10635 whole entry): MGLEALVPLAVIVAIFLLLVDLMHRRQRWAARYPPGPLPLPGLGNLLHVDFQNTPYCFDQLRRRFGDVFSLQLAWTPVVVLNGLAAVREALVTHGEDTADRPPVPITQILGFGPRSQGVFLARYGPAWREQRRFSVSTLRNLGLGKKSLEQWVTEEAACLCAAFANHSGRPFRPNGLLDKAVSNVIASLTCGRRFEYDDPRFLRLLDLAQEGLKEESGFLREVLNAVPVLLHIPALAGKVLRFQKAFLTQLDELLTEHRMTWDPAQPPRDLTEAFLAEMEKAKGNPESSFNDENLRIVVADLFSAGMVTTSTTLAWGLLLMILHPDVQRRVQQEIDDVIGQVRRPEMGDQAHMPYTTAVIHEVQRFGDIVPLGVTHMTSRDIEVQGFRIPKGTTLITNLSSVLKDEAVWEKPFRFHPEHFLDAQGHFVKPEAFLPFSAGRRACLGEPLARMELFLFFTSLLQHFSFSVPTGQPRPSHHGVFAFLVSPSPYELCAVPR
Cytochrome P450 3A4, sequence (P08684 whole entry): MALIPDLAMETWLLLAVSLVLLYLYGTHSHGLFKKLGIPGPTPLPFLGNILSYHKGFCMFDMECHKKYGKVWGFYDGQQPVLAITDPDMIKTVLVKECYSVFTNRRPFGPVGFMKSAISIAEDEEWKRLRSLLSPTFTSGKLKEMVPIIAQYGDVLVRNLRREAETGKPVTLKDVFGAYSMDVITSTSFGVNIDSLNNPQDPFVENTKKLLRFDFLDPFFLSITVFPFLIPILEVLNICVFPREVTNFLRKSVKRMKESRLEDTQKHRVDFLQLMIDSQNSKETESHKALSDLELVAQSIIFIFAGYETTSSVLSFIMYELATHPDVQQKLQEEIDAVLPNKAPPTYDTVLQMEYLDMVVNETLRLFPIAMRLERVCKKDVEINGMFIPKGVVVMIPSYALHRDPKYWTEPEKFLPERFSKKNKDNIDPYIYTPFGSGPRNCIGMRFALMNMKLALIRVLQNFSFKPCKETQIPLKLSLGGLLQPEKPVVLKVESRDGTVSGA

IC50 (Cytochrome P450 2C9): > 20000 nM
IC50 (Cytochrome P450 3A4): 19000 nM
half-life [2]: 2 h
Fu [4]: < 1%
half-life [5]: 2 h
IC50 (Cytochrome P450 2C8): 5000 nM
IC50 (Cytochrome P450 2D6): > 20000 nM
Ratio [8]: 0.51
IC50 (Cytochrome P450 2C19): > 20000 nM
Fu [9]: < 1%
half-life [13]: 98 h
Fu [15]: < 1%
half-life [16]: 1.78 h
Fu [18]: < 1%
half-life [21]: 2 h
IC50 [22]: > 80000 nM
Fu [24]: < 1%
Structure (SMILES): CCCCCC[C@@H]1CCc2cc([C@H]3CC[C@](N)(CO)C3)ccc2C1 [BMS-986104]
inhibition in vivo at 0.5 mg/kg (Mus musculus [1]): 68%
inhibition in vivo at 30 mg/kg (Mus musculus [3]): 90%
Activity (Mus musculus [6]): 55%
inhibition at 0.3 µM (hERG (KCNH2)): 36%
inhibition in vivo at 10 mg/kg (Mus musculus [7]): 80%
Activity (Mus musculus [10]): Dose-dependent effect
Activity (Mus musculus [11]): 33%
inhibition in vivo at 0.5 mg/kg (Mus musculus [12]): 52%
Activity (Mus musculus [14]): Dose-dependent effect
inhibition in vivo at 30 mg/kg (Mus musculus [17]): 88%
inhibition in vivo at 10 mg/kg (Mus musculus [19]): 90%
Activity (Mus musculus [20]): Active
inhibition in vivo at 1 mg/kg (Mus musculus [23]): 52%

Ratio [8]: 0.57
Structure (SMILES): CCCCCC[C@H]1CCc2cc([C@H]3CC[C@](N)(CO)C3)ccc2C1
inhibition in vivo at 30 mg/kg (Mus musculus [3]): 84%
inhibition in vivo at 0.5 mg/kg (Mus musculus [12]): 21%
inhibition in vivo at 30 mg/kg (Mus musculus [17]): 66%

EC50 [25]: > 1000 nM
EC50 (Mus musculus [14]): 35 nM
EC50 [26]: 60 nM
IC50 [27]: > 1000 nM
Structure (SMILES): CCCCCC[C@H]1CCc2cc([C@H]3CC[C@](N)(COP(=O)(O)O)C3)ccc2C1

EC50 [25]: > 1000 nM
EC50 [26]: 6.4 nM
IC50 [27]: > 1000 nM
Structure (SMILES): CCCCCC[C@@H]1CCc2cc([C@H]3CC[C@](N)(COP(=O)(O)O)C3)ccc2C1
Activity (Cerebellum [28]): Active
Activity (Cerebellum [29]): Active
Activity (Cerebellum [30]): 100%
